According to ChEMBL document CHEMBL1153620 (Eur J Med Chem, 2009):

Tests used:
Rattus norvegicus [1] = test: Antiinflammatory activity in rat assessed as inhibition of carrageenan-induced paw edema at 10 mg/kg, po; type: functional
In short: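 Rats, six per group, received the drug suspended in 1% CMC orally 30 min before carrageenan; one group served as control. Carrageenan was given as 0.05 mL of 1% w/v in 0.9% saline under the plantar aponeurosis of the right hind paw.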

Mus musculus = test: Analgesic activity in albino mouse inhibition of acetic acid-induced writhing response at 10 mg/kg, po; type: functional; parameters: scale not given: the % may be the effect or the level left
Gastric mucosa = test: Inhibition of lipid peroxidation assessed as malondialdehyde level per 100 mg of gastric mucosa isolated from albino rat at dose 30 mg/kg, po
Rattus norvegicus [2] = test: Gastrointestinal toxicity in albino rat assessed as ulcerogenic indicates at dose 30 mg/kg, po; details: in vivo
[3] = molecular target: T1, Prostaglandin G/H synthase 1 (Ovis aries, UniProt P05979); test: Inhibition of ovine COX1 by enzyme-immuno assay
T1 sequence (P05979 whole entry): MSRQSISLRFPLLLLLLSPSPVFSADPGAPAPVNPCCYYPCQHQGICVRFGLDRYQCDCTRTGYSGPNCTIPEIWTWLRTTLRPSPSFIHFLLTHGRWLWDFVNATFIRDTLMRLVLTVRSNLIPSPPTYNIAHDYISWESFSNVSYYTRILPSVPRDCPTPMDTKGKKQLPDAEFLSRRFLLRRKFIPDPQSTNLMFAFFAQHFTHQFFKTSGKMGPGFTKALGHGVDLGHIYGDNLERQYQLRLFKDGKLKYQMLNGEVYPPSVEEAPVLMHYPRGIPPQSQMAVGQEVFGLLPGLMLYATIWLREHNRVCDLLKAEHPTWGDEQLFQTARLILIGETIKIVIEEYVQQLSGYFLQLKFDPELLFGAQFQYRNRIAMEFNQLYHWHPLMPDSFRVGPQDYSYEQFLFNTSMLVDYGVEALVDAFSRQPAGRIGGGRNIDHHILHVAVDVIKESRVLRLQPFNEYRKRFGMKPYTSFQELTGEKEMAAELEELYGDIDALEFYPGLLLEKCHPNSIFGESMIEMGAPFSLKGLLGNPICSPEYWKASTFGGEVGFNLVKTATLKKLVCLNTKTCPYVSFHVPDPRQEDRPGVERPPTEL

Compound: CC(=O)Oc1ccccc1-c1nnc(CCC(=O)c2ccc(-c3ccccc3)cc2)o1
- inhibition in vivo at 10 mg/kg (Rattus norvegicus [1]): 43.7%
- Activity (Mus musculus): 56.3%
- MDA content at 30 mg/kg (Gastric mucosa): 5.8 nmol MDA/100 mg tissue
- UI (Rattus norvegicus [2]): 0.7

Compound: Cc1ccc(-c2nnc(CCC(=O)c3ccc(-c4ccccc4)cc3)o2)cc1
- inhibition in vivo at 10 mg/kg (Rattus norvegicus [1]): 50%
- Activity (Mus musculus): 45.1%
- MDA content at 30 mg/kg (Gastric mucosa): 5.8 nmol MDA/100 mg tissue
- UI (Rattus norvegicus [2]): 0.5

Compound: COc1ccc(-c2nnc(CCC(=O)c3ccc(-c4ccccc4)cc3)o2)cc1OC
- inhibition in vivo at 10 mg/kg (Rattus norvegicus [1]): 62.5%
- Activity (Mus musculus): 57.3%
- MDA content at 30 mg/kg (Gastric mucosa): 4.9 nmol MDA/100 mg tissue
- IC50 [3]: 54.1 µM

Compound: O=C(CCc1nnc(-c2ccccc2)o1)c1ccc(-c2ccccc2)cc1
- inhibition in vivo at 10 mg/kg (Rattus norvegicus [1]): 43.7%
- Activity (Mus musculus): 51.3%
- MDA content at 30 mg/kg (Gastric mucosa): 4.3 nmol MDA/100 mg tissue
- UI (Rattus norvegicus [2]): 0.4

Compound: O=C(CCc1nnc(-c2ccccc2Cl)o1)c1ccc(-c2ccccc2)cc1
- inhibition in vivo at 10 mg/kg (Rattus norvegicus [1]): 46.8%
- Activity (Mus musculus): 66.1%
- MDA content at 30 mg/kg (Gastric mucosa): 5.7 nmol MDA/100 mg tissue
- UI (Rattus norvegicus [2]): 0.5

Compound: O=C(CCc1nnc(-c2ccc(Cl)cc2)o1)c1ccc(-c2ccccc2)cc1
- inhibition in vivo at 10 mg/kg (Rattus norvegicus [1]): 53.1%
- Activity (Mus musculus): 61.9%
- MDA content at 30 mg/kg (Gastric mucosa): 5.8 nmol MDA/100 mg tissue
- UI (Rattus norvegicus [2]): 0.6

Compound: O=C(CCc1nnc(Cc2ccccc2)o1)c1ccc(-c2ccccc2)cc1
- inhibition in vivo at 10 mg/kg (Rattus norvegicus [1]): 50%
- Activity (Mus musculus): 54.1%
- MDA content at 30 mg/kg (Gastric mucosa): 5.8 nmol MDA/100 mg tissue
- UI (Rattus norvegicus [2]): 0.5

Compound: O=C(CCc1nnc(COc2ccccc2)o1)c1ccc(-c2ccccc2)cc1
- inhibition in vivo at 10 mg/kg (Rattus norvegicus [1]): 53.1%
- Activity (Mus musculus): 55.8%
- MDA content at 30 mg/kg (Gastric mucosa): 5.8 nmol MDA/100 mg tissue
- UI (Rattus norvegicus [2]): 0.6

Compound: COc1ccc(-c2nnc(CCC(=O)c3ccc(-c4ccccc4)cc3)o2)cc1
- inhibition in vivo at 10 mg/kg (Rattus norvegicus [1]): 59.4%
- Activity (Mus musculus): 51.3%
- MDA content at 30 mg/kg (Gastric mucosa): 6.1 nmol MDA/100 mg tissue
- IC50 [3]: 52.3 µM

Compound: O=C(CCc1nnc(-c2ccc(F)cc2)o1)c1ccc(-c2ccccc2)cc1
- inhibition in vivo at 10 mg/kg (Rattus norvegicus [1]): 53.1%
- Activity (Mus musculus): 72.5%
- MDA content at 30 mg/kg (Gastric mucosa): 4.6 nmol MDA/100 mg tissue
- UI (Rattus norvegicus [2]): 0.6

Compound: O=C(CCc1nnc(COc2ccc3ccccc3c2)o1)c1ccc(-c2ccccc2)cc1
- inhibition in vivo at 10 mg/kg (Rattus norvegicus [1]): 59.4%
- Activity (Mus musculus): 68.6%
- MDA content at 30 mg/kg (Gastric mucosa): 5.9 nmol MDA/100 mg tissue
- IC50 [3]: 48.4 µM

Compound: O=C(CCc1nnc(-c2ccc([N+](=O)[O-])cc2)o1)c1ccc(-c2ccccc2)cc1
- inhibition in vivo at 10 mg/kg (Rattus norvegicus [1]): 56.2%
- Activity (Mus musculus): 45.8%
- MDA content at 30 mg/kg (Gastric mucosa): 4.3 nmol MDA/100 mg tissue
- IC50 [3]: 42.6 µM

Compound: O=C(O)Cc1ccccc1Nc1c(Cl)cccc1Cl [DICLOFENAC]
- inhibition in vivo at 10 mg/kg (Rattus norvegicus [1]): 65.6%
- Activity (Mus musculus): 70.3%
- MDA content at 30 mg/kg (Gastric mucosa): 8.9 nmol MDA/100 mg tissue

Compound: O=C(O)CCC(=O)c1ccc(-c2ccccc2)cc1 [FENBUFEN]
- inhibition in vivo at 10 mg/kg (Rattus norvegicus [1]): 56.3%
- Activity (Mus musculus): 54.1%
- MDA content at 30 mg/kg (Gastric mucosa): 6.8 nmol MDA/100 mg tissue
- IC50 [3]: 3.9 µM
